Data from ChEMBL document CHEMBL2016531, “Identification of NAE Inhibitors Exhibiting Potent Activity in Leukemia Cells: Exploring the Structural Determinants of NAE Specificity” (ACS Med Chem Lett, 2011).
Active and inactive are the calls of the source. The calls are words filed in the database; no cut-off is given here.

How the values were obtained:
Homo sapiens [1] = organism: Homo sapiens; experiment: Inhibition of human recombinant UAE assessed as inhibition of UbcH6-Ub complex formation at 0.001 to 10 uM after 1.5 hrs by Western blot analysis
Procedure, shortened: (§1)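 Cell-free gel assay. Purified human recombinant E1 incubated with its matching Ub/Ubl and E2 in 50 mM HEPES pH 7.4, 5 mM MgCl2, 1–20 μM ATP. Inhibitor at 0, 0.001, 0.01, 0.1, 1 or 10 μM, 1.5 h at room temperature. Products resolved by SDS-PAGE, immunoblotted and detected by ECL; densitometry used for semiquantitation.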

Homo sapiens [2] = organism: Homo sapiens; experiment: Inhibition of human recombinant NAE assessed as inhibition of NEDD8-UbcH12 complex formation at 0.001 to 10 uM after 1.5 hrs by Western blot analysis; procedure, shortened: as §1
[3] = target: Ubiquitin-like modifier-activating enzyme 5 (Homo sapiens) (UniProt Q9GZZ9); experiment: Inhibition of human recombinant UBA5 assessed as inhibition of […]-UFM1 complex formation at 10 uM after 1.5 hrs by Western blot analysis; procedure, shortened: as §1
K562 = experiment: Antiproliferative activity against human K562 cells after 72 hrs by CellTiter-Glo assay; type: functional, cell-based; conditions: K562, 72 h
Procedure, shortened: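 K562 leukemia cells exposed to increasing concentrations for 72 h; growth and viability read by CellTiter-Glo luminescence.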

[4] = target: SUMO-activating enzyme (Homo sapiens) (UniProt Q9UBE0+Q9UBT2); experiment: Inhibition of human recombinant SAE1/2 assessed as inhibition of SUMO1-UbcH9 complex formation at 0.001 to 10 uM after 1.5 hrs by Western blot analysis; type: protein-complex assay; procedure, shortened: as §1
Homo sapiens [5] = organism: Homo sapiens; experiment: Inhibition of human recombinant NAE assessed as inhibition of NEDD8-UbcH12 complex formation at <10 nM after 1.5 hrs by Western blot analysis; procedure, shortened: as §1
Homo sapiens [6] = organism: Homo sapiens; experiment: Inhibition of human recombinant NAE assessed as inhibition of NEDD8-UbcH12 complex formation at >10 nM after 1.5 hrs by Western blot analysis; procedure, shortened: as §1
Homo sapiens [7] = organism: Homo sapiens; experiment: Inhibition of human recombinant NAE assessed as inhibition of NEDD8-UbcH12 complex formation at 1 nM after 1.5 hrs by Western blot analysis; procedure, shortened: as §1
Homo sapiens [8] = organism: Homo sapiens; experiment: Inhibition of human recombinant NAE assessed as inhibition of NEDD8-UbcH12 complex formation at 10 nM after 1.5 hrs by Western blot analysis; procedure, shortened: as §1

Sequence of Ubiquitin-like modifier-activating enzyme 5 (Homo sapiens) (Q9GZZ9 whole entry): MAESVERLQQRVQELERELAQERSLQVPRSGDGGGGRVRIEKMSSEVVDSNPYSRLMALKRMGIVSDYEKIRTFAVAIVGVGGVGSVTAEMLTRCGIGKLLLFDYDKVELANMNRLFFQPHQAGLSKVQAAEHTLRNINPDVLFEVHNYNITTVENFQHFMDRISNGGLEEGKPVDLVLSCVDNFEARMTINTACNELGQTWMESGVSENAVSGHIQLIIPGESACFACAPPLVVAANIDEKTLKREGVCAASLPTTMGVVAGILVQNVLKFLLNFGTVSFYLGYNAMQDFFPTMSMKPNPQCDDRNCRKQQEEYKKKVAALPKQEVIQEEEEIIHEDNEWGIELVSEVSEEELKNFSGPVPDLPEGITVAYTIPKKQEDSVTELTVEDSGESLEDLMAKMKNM

Row | inhibition (Homo sapiens [1]) | inhibition (Homo sapiens [2]) | inhibition [3] | EC50 (K562) | inhibition [4] | inhibition (Homo sapiens [5]) | inhibition (Homo sapiens [6]) | inhibition (Homo sapiens [7]) | inhibition (Homo sapiens [8]) | Compound
1 | Active | Active | inactive | > 1000 nM | Active |  |  |  |  | NS(=O)(=O)OC[C@H]1O[C@@H](n2cnc3c(NCC4COCCOCCOCCOCCO4)ncnc32)[C@H](O)[C@@H]1O (stereo partly drawn)
2 |  |  |  |  |  | inactive | Active |  |  | CCCCN(C)c1ncnc2c1ncn2[C@@H]1O[C@H](COS(N)(=O)=O)[C@@H](O)[C@H]1O
3 | Active | Active | inactive |  | Active |  |  |  |  | NS(=O)(=O)OC[C@H]1O[C@@H](n2cnc3c(Nc4ccccc4)ncnc32)[C@H](O)[C@@H]1O
4 |  |  |  |  |  |  |  | < 16% |  | Nc1ncnc2c1ncn2[C@@H]1O[C@H](COS(N)(=O)=O)[C@@H](O)[C@H]1O
5 |  |  |  |  |  | inactive |  |  |  | NS(=O)(=O)OC[C@H]1O[C@@H](n2cnc3c(N4CCOCC4)ncnc32)[C@H](O)[C@@H]1O
6 | Active | Active | inactive | > 1000 nM | Active |  |  |  | < 25% | CCC(C)Nc1ncnc2c1ncn2[C@@H]1O[C@H](COS(N)(=O)=O)[C@@H](O)[C@H]1O (stereo partly drawn)
7 | Active | Active | inactive | 114 nM | Active |  |  |  | 100% | NS(=O)(=O)OC[C@H]1O[C@@H](n2cnc3c(NCc4cccs4)ncnc32)[C@H](O)[C@@H]1O
8 | Active | Active | inactive |  | Active |  |  |  |  | NS(=O)(=O)OC[C@H]1O[C@@H](n2cnc3c(NCCCn4ccnc4)ncnc32)[C@H](O)[C@@H]1O
9 |  |  |  | > 1000 nM |  |  |  |  |  | COCCNc1ncnc2c1ncn2[C@@H]1O[C@H](COS(N)(=O)=O)[C@@H](O)[C@H]1O
10 | Active | Active | inactive | > 1000 nM | Active |  |  |  | inactive | CC(C)(C)CC(C)(C)Nc1ncnc2c1ncn2[C@@H]1O[C@H](COS(N)(=O)=O)[C@@H](O)[C@H]1O
11 | Active | Active | inactive | 929 nM | Active |  |  |  | < 29% | CC(C)(C)CCNc1ncnc2c1ncn2[C@@H]1O[C@H](COS(N)(=O)=O)[C@@H](O)[C@H]1O
12 | Active | Active | inactive | 132 nM | Active |  |  | inactive |  | CCCCCCCNc1ncnc2c1ncn2[C@@H]1O[C@H](COS(N)(=O)=O)[C@@H](O)[C@H]1O
13 | Active | Active | inactive |  | Active |  |  |  |  | NS(=O)(=O)OC[C@H]1O[C@@H](n2cnc3c(N[C@@H]4C[C@H]5CCC4C5)ncnc32)[C@H](O)[C@@H]1O
14 |  |  |  |  |  |  | Active | < 58% |  | CCCCNc1ncnc2c1ncn2[C@@H]1O[C@H](COS(N)(=O)=O)[C@@H](O)[C@H]1O
15 | Active | Active | inactive | > 1000 nM | Active |  |  |  |  | NS(=O)(=O)OC[C@H]1O[C@@H](n2cnc3c(NCC4CCCO4)ncnc32)[C@H](O)[C@@H]1O (stereo partly drawn)
16 |  |  |  |  |  |  |  | inactive | < 76% | CNc1ncnc2c1ncn2[C@@H]1O[C@H](COS(N)(=O)=O)[C@@H](O)[C@H]1O

Row | inhibition (Homo sapiens [1]) | inhibition (Homo sapiens [2]) | inhibition [3] | EC50 (K562) | inhibition [4] | inhibition (Homo sapiens [5]) | inhibition (Homo sapiens [6]) | inhibition (Homo sapiens [7]) | inhibition (Homo sapiens [8]) | Compound
17 | Active | Active | inactive | 203 nM | Active |  |  |  |  | CCCCCC(C)Nc1ncnc2c1ncn2[C@@H]1O[C@H](COS(N)(=O)=O)[C@@H](O)[C@H]1O (stereo partly drawn)
18 |  |  |  |  |  | inactive | Active |  |  | CCN(c1ncnc2c1ncn2[C@@H]1O[C@H](COS(N)(=O)=O)[C@@H](O)[C@H]1O)C(C)C
19 | Active | Active | inactive | 559 nM | Active |  |  |  |  | NS(=O)(=O)OC[C@H]1O[C@@H](n2cnc3c(NCCc4cccs4)ncnc32)[C@H](O)[C@@H]1O
20 | Active | Active | inactive |  | Active | inactive |  |  |  | CCN(CC)c1ncnc2c1ncn2[C@@H]1O[C@H](COS(N)(=O)=O)[C@@H](O)[C@H]1O
21 |  |  |  | 380 nM |  |  |  |  |  | NS(=O)(=O)OC[C@H]1O[C@@H](n2cnc3c(NC4CCCCCCC4)ncnc32)[C@H](O)[C@@H]1O
22 |  |  |  |  |  | inactive |  |  |  | CN(Cc1ccccc1)c1ncnc2c1ncn2[C@@H]1O[C@H](COS(N)(=O)=O)[C@@H](O)[C@H]1O
23 |  |  |  | 181 nM |  |  |  | < 62% |  | CCCCCNc1ncnc2c1ncn2[C@@H]1O[C@H](COS(N)(=O)=O)[C@@H](O)[C@H]1O
24 | Active | Active | inactive |  | Active |  |  |  |  | CC(C)CC(C)Nc1ncnc2c1ncn2[C@@H]1O[C@H](COS(N)(=O)=O)[C@@H](O)[C@H]1O (stereo partly drawn)
25 |  |  |  |  |  | inactive |  |  |  | CCCCN(CC)c1ncnc2c1ncn2[C@@H]1O[C@H](COS(N)(=O)=O)[C@@H](O)[C@H]1O
26 | Active | Active | inactive | 108 nM | Active |  |  |  |  | NS(=O)(=O)OC[C@@H]1C[C@@H](n2ccc3c(N[C@H]4CCc5ccccc54)ncnc32)C[C@@H]1O [PEVONEDISTAT]
27 | Active | Active | inactive |  | Active | inactive |  |  |  | CCCCN(CCCC)c1ncnc2c1ncn2[C@@H]1O[C@H](COS(N)(=O)=O)[C@@H](O)[C@H]1O
28 |  |  |  |  |  |  | Active |  | 100% | NS(=O)(=O)OC[C@H]1O[C@@H](n2cnc3c(NCc4ccoc4)ncnc32)[C@H](O)[C@@H]1O
29 | Active | Active | inactive | > 1000 nM | Active | inactive | Active |  |  | CN(Cc1ccco1)c1ncnc2c1ncn2[C@@H]1O[C@H](COS(N)(=O)=O)[C@@H](O)[C@H]1O
30 | Active | Active | inactive |  | Active |  | Active |  |  | CC(C)Nc1ncnc2c1ncn2[C@@H]1O[C@H](COS(N)(=O)=O)[C@@H](O)[C@H]1O
31 | Active | Active | inactive | > 1000 nM | Active | inactive |  |  |  | NS(=O)(=O)OC[C@H]1O[C@@H](n2cnc3c(N4CCC5CCCCC5C4)ncnc32)[C@H](O)[C@@H]1O (stereo partly drawn)
32 | Active | Active | inactive |  | Active |  |  | inactive | < 63% | CCCNc1ncnc2c1ncn2[C@@H]1O[C@H](COS(N)(=O)=O)[C@@H](O)[C@H]1O
